These results are taken from ChEMBL document CHEMBL4038304, “Chiral Indolylarylsulfone Non-Nucleoside Reverse Transcriptase Inhibitors as New Potent and Broad Spectrum Anti-HIV-1 Agents” (J Med Chem, 2017).

Molecules are shown by their SMILES.

In one series the test system is Human immunodeficiency virus 1. Briefly: Ratio of EC50 for HIV-1 harboring reverse transcriptase Y188L mutant infected in human MT4 cells to EC50 for HIV1 NL4-3 infected in human MT4 cells. Type of series: functional.
Settings: not given
The method in brief:
(§1)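 Fold change calculated as EC50 against the stated resistant mutant HIV-1 strain divided by EC50 against wild-type NL4-3. Both EC50s come from MTT read-out of virus-induced death in MT-4 cells, mean of two to three independent experiments each in triplicate.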
In the case of `Cc1cc(C)cc(S(=O)(=O)c2c(C(=O)NC(C)C(=O)NCc3ccco3)[nH]c3ccc(Cl)cc23)c1` (racemic), the “Ratio EC50” value was 4053.

As to `Cc1cc(C)cc(S(=O)(=O)c2c(C(=O)NC(C)C(=O)NCCc3cccs3)[nH]c3ccc(Cl)cc23)c1` (racemic), the “Ratio EC50” value is recorded as more than 16336.

As to `Cc1cc(C)cc(S(=O)(=O)c2c(C(=O)NCC(=O)NC(C)c3ccncc3)[nH]c3ccc(Cl)cc23)c1` (racemic), the “Ratio EC50” value came out at 1017.

`Cc1cn([C@H]2C[C@H](N=[N+]=[N-])[C@@H](CO)O2)c(=O)[nH]c1=O` [ZIDOVUDINE]: the “Ratio EC50” value is on record as 8.9.

Test system in another series: not listed separately
The series can be described thus: Cytotoxicity against human MT4 cells assessed as cell viability by MTT assay. It counts as cell-based.
Settings: not given
In outline:
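Uninfected MT-4 cells scored for viability by MTT. […] Values are means of two to three independent experiments, each run in triplicate.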
Consider `Cc1cc(C)cc(S(=O)(=O)c2c(C(=O)NC(c3ccc(Cl)cc3)C3CC3)[nH]c3ccc(Cl)cc23)c1` (racemic), for which the CC50 – broadly, the concentration giving 50% cytotoxicity – is more than 47400 nM.

Consider `Cc1cc(C)cc(S(=O)(=O)c2c(C(=O)NC(C)C(=O)NCc3ccco3)[nH]c3ccc(Cl)cc23)c1` (racemic), for which the CC50 worked out at 24200 nM.

In the case of `Cc1cc(C)cc(S(=O)(=O)c2c(C(=O)NC(C)C(=O)NCCc3cccs3)[nH]c3ccc(Cl)cc23)c1` (racemic), the CC50 came to 9500 nM.

As to `Cc1cc(C)cc(S(=O)(=O)c2c(C(=O)NCC(=O)NC(C)c3ccncc3)[nH]c3ccc(Cl)cc23)c1` (racemic), the 50% cytotoxic concentration (CC50) was found to be 47000 nM.

For `Cc1cn([C@H]2C[C@H](N=[N+]=[N-])[C@@H](CO)O2)c(=O)[nH]c1=O` [ZIDOVUDINE], the half-maximal cytotoxic concentration (CC50) was more than 30600 nM.

In another series the test system is Human immunodeficiency virus 1. Briefly: Antiviral activity against HIV1 harboring reverse transcriptase Y181C mutant infected in human […] cells assessed as protection against virus-induced cytopathic effect measured on day 5 post infection by MTT assay. The settings on record: Human immunodeficiency virus 1, 120 h. Type of series: functional, cell-based. (In general: Damage to the host cells serves as the signal in cytopathic effect assays.)
Regarding `Cc1cc(C)cc(S(=O)(=O)c2c(C(=O)NC(C)C(=O)NCc3ccco3)[nH]c3ccc(Cl)cc23)c1` (racemic), the EC50 (usually the concentration that produces a half-maximal response) came out at 27 nM.

Turning to `Cc1cc(C)cc(S(=O)(=O)c2c(C(=O)NC(C)C(=O)NCCc3cccs3)[nH]c3ccc(Cl)cc23)c1` (racemic), the EC50 came out at 129 nM.

Turning to `Cc1cc(C)cc(S(=O)(=O)c2c(C(=O)NCC(=O)NC(C)c3ccncc3)[nH]c3ccc(Cl)cc23)c1` (racemic), the EC50 amounted to 0.6 nM.

`Cc1cn([C@H]2C[C@H](N=[N+]=[N-])[C@@H](CO)O2)c(=O)[nH]c1=O` [ZIDOVUDINE]: the concentration giving a half-maximal response (EC50) is 6 nM.

The next series has as its system Human immunodeficiency virus 1. The series can be described thus: Ratio of EC50 for HIV-1 harboring reverse transcriptase K103N/[…] double mutant infected in human MT4 cells to EC50 for HIV1 NL4-3 infected in human MT4 cells. It counts as functional.
Settings: not given
The method in brief:
as §1
For the compound `Cc1cc(C)cc(S(=O)(=O)c2c(C(=O)NC(C)C(=O)NCc3ccco3)[nH]c3ccc(Cl)cc23)c1` (racemic), the “Ratio EC50” value is more than 7521.

Take `Cc1cc(C)cc(S(=O)(=O)c2c(C(=O)NC(C)C(=O)NCCc3cccs3)[nH]c3ccc(Cl)cc23)c1` (racemic): the “Ratio EC50” value is more than 16336.

In the case of `Cc1cc(C)cc(S(=O)(=O)c2c(C(=O)NCC(=O)NC(C)c3ccncc3)[nH]c3ccc(Cl)cc23)c1` (racemic), the “Ratio EC50” value is given as 22227.

The test system of a further series is Human immunodeficiency virus 1. Briefly: Antiviral activity against HIV1 NL4-3 infected in human […] cells assessed as protection against virus-induced cytopathic effect measured on day 5 post infection by MTT assay. The settings on record: Human immunodeficiency virus 1, NL4-3, 120 h. It counts as functional, cell-based. In outline: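 Values are means of two to three independent experiments, each run in triplicate. The lowest detectable concentration is reported where activity fell below the assay limit.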
With `Cc1cc(C)cc(S(=O)(=O)c2c(C(=O)NC(c3ccc(Cl)cc3)C3CC3)[nH]c3ccc(Cl)cc23)c1` (racemic), the 50% effective concentration (EC50) stood at 133 nM.

For the compound `Cc1cc(C)cc(S(=O)(=O)c2c(C(=O)NC(C)C(=O)NCc3ccco3)[nH]c3ccc(Cl)cc23)c1` (racemic), the concentration giving a half-maximal response (EC50) was 0.6 nM.

For `Cc1cc(C)cc(S(=O)(=O)c2c(C(=O)NC(C)C(=O)NCCc3cccs3)[nH]c3ccc(Cl)cc23)c1` (racemic), the EC50 was 0.6 nM.

As for `Cc1cc(C)cc(S(=O)(=O)c2c(C(=O)NCC(=O)NC(C)c3ccncc3)[nH]c3ccc(Cl)cc23)c1` (racemic), the concentration giving a half-maximal response (EC50) turned out to be 0.6 nM.

Consider `Cc1cn([C@H]2C[C@H](N=[N+]=[N-])[C@@H](CO)O2)c(=O)[nH]c1=O` [ZIDOVUDINE], for which the EC50 was 3.7 nM.

The subject of a further series is Human immunodeficiency virus 1. The series can be described thus: Ratio of EC50 for HIV-1 harboring reverse transcriptase K103N mutant infected in human MT4 cells to EC50 for HIV1 NL4-3 infected in human MT4 cells. Type of series: functional.
Settings: not given
In outline:
as §1
On to `Cc1cc(C)cc(S(=O)(=O)c2c(C(=O)NC(C)C(=O)NCc3ccco3)[nH]c3ccc(Cl)cc23)c1` (racemic), for which the “Ratio EC50” value turned out to be 3.

`Cc1cc(C)cc(S(=O)(=O)c2c(C(=O)NC(C)C(=O)NCCc3cccs3)[nH]c3ccc(Cl)cc23)c1` (racemic): the “Ratio EC50” value is given as 30.

Turning to `Cc1cc(C)cc(S(=O)(=O)c2c(C(=O)NCC(=O)NC(C)c3ccncc3)[nH]c3ccc(Cl)cc23)c1` (racemic), the “Ratio EC50” value is on record as 64.

For `Cc1cn([C@H]2C[C@H](N=[N+]=[N-])[C@@H](CO)O2)c(=O)[nH]c1=O` [ZIDOVUDINE], the “Ratio EC50” value was determined as 4.3.

The test system of the next series is Human immunodeficiency virus 1. The series can be described thus: Antiviral activity against HIV1 harboring reverse transcriptase K103N mutant infected in human […] cells assessed as protection against virus-induced cytopathic effect measured on day 5 post infection by MTT assay. It counts as functional, cell-based. The settings on record: Human immunodeficiency virus 1, 120 h.
On to `Cc1cc(C)cc(S(=O)(=O)c2c(C(=O)NC(C)C(=O)NCc3ccco3)[nH]c3ccc(Cl)cc23)c1` (racemic), for which the EC50 worked out at 1.9 nM.

On to `Cc1cc(C)cc(S(=O)(=O)c2c(C(=O)NC(C)C(=O)NCCc3cccs3)[nH]c3ccc(Cl)cc23)c1` (racemic), for which the EC50 came out at 18 nM.

Take `Cc1cc(C)cc(S(=O)(=O)c2c(C(=O)NCC(=O)NC(C)c3ccncc3)[nH]c3ccc(Cl)cc23)c1` (racemic): the EC50 came out at 38 nM.

Take `Cc1cn([C@H]2C[C@H](N=[N+]=[N-])[C@@H](CO)O2)c(=O)[nH]c1=O` [ZIDOVUDINE]: the concentration giving a half-maximal response (EC50) stood at 16 nM.

Test system in the next series: not listed separately
The series can be described thus: Selectivity index, ratio of CC50 for human MT4 cells to EC50 for HIV1 NL4-3 infected in human MT4 cells. Type of series: toxicity, cell-based. The settings on record: read-out: Ratio CC50/EC50. The method in brief: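 SI computed as CC50/EC50, using the MTT-based CC50 in uninfected MT-4 cells and the MTT-based EC50 against HIV-1 NL4-3-induced cell death in MT-4 cells. Experiments were run in triplicate, two to three times.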
For the compound `Cc1cc(C)cc(S(=O)(=O)c2c(C(=O)NC(c3ccc(Cl)cc3)C3CC3)[nH]c3ccc(Cl)cc23)c1` (racemic), the selectivity ratio was more than 359.

As to `Cc1cc(C)cc(S(=O)(=O)c2c(C(=O)NC(C)C(=O)NCc3ccco3)[nH]c3ccc(Cl)cc23)c1` (racemic), the selectivity ratio was more than 40400.

On to `Cc1cc(C)cc(S(=O)(=O)c2c(C(=O)NC(C)C(=O)NCCc3cccs3)[nH]c3ccc(Cl)cc23)c1` (racemic), for which the selectivity ratio came out at 52800.

In the case of `Cc1cc(C)cc(S(=O)(=O)c2c(C(=O)NCC(=O)NC(C)c3ccncc3)[nH]c3ccc(Cl)cc23)c1` (racemic), the selectivity ratio was more than 78400.

In the case of `Cc1cn([C@H]2C[C@H](N=[N+]=[N-])[C@@H](CO)O2)c(=O)[nH]c1=O` [ZIDOVUDINE], the selectivity ratio was more than 8270.

The subject of another series is Human immunodeficiency virus 1. The series can be described thus: Ratio of EC50 for HIV-1 harboring reverse transcriptase Y181C mutant infected in human MT4 cells to EC50 for HIV1 NL4-3 infected in human MT4 cells.
Settings: not given
Type of series: functional. In outline:
as §1
For `Cc1cc(C)cc(S(=O)(=O)c2c(C(=O)NC(C)C(=O)NCc3ccco3)[nH]c3ccc(Cl)cc23)c1` (racemic), the “Ratio EC50” value was 45.

`Cc1cc(C)cc(S(=O)(=O)c2c(C(=O)NC(C)C(=O)NCCc3cccs3)[nH]c3ccc(Cl)cc23)c1` (racemic): the “Ratio EC50” value amounted to 215.

As to `Cc1cc(C)cc(S(=O)(=O)c2c(C(=O)NCC(=O)NC(C)c3ccncc3)[nH]c3ccc(Cl)cc23)c1` (racemic), the “Ratio EC50” value is given as 1.

As to `Cc1cn([C@H]2C[C@H](N=[N+]=[N-])[C@@H](CO)O2)c(=O)[nH]c1=O` [ZIDOVUDINE], the “Ratio EC50” value was 1.6.

The next series has as its system Human immunodeficiency virus 1. Briefly: Antiviral activity against HIV1 harboring reverse transcriptase K103N /[…] double mutant infected in human […] cells assessed as protection against virus-induced cytopathic effect measured on day 5 post infection by MTT assay. Type of series: functional, cell-based. The settings on record: Human immunodeficiency virus 1, 120 h.
Consider `Cc1cc(C)cc(S(=O)(=O)c2c(C(=O)NC(C)C(=O)NCc3ccco3)[nH]c3ccc(Cl)cc23)c1` (racemic), for which the EC50 was found to be 4510 nM.

As to `Cc1cc(C)cc(S(=O)(=O)c2c(C(=O)NC(C)C(=O)NCCc3cccs3)[nH]c3ccc(Cl)cc23)c1` (racemic), the EC50 was more than 9800 nM.

Regarding `Cc1cc(C)cc(S(=O)(=O)c2c(C(=O)NCC(=O)NC(C)c3ccncc3)[nH]c3ccc(Cl)cc23)c1` (racemic), the concentration for a half-maximal effect (EC50) came out at 13300 nM.

With `Cc1cn([C@H]2C[C@H](N=[N+]=[N-])[C@@H](CO)O2)c(=O)[nH]c1=O` [ZIDOVUDINE], the 50% effective concentration (EC50) stood at 16 nM.

The test system of another series is Human immunodeficiency virus 1. The series can be described thus: Antiviral activity against HIV1 harboring reverse transcriptase Y188L mutant infected in human […] cells assessed as protection against virus-induced cytopathic effect measured on day 5 post infection by MTT assay. The settings on record: Human immunodeficiency virus 1, 120 h. Type of series: functional, cell-based.
Turning to `Cc1cc(C)cc(S(=O)(=O)c2c(C(=O)NC(C)C(=O)NCc3ccco3)[nH]c3ccc(Cl)cc23)c1` (racemic), the EC50 was determined as 2430 nM.

`Cc1cc(C)cc(S(=O)(=O)c2c(C(=O)NC(C)C(=O)NCCc3cccs3)[nH]c3ccc(Cl)cc23)c1` (racemic): the EC50 was more than 9800 nM.

For `Cc1cc(C)cc(S(=O)(=O)c2c(C(=O)NCC(=O)NC(C)c3ccncc3)[nH]c3ccc(Cl)cc23)c1` (racemic), the EC50 amounted to 610 nM.

As for `Cc1cn([C@H]2C[C@H](N=[N+]=[N-])[C@@H](CO)O2)c(=O)[nH]c1=O` [ZIDOVUDINE], the EC50 is 33 nM.
